UPR XBP1 act – activators of adaptive arm of unfolded protein response (XBP1); CHO-XBP1 luciferase reporter, IRE1-XBP1 UPR activation, luminescence; percent of tunicamycin response, DMSO as zero; activation, % at 20 µM; 330,000 compounds, 0.33% hits; AID 463104;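 active = versus positive control, 20 µM dose yields 30% or more activation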
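Material: IRE1-XBP1 luciferase reporter CHO line / Quantity: one thousand reporter cells per well / Buffer or medium: F12 with 10% serum / Compound: 20 µM single concentration, DMSO 1% / Times: 6 h treatment, 37 °C / Detection: Steady-Glo luciferase glow luminescence, 10 min after reagent addition / Benchmarks: tunicamycin high, DMSO low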
UPR CHOP act – activators of apoptotic arm of unfolded protein response (CHOP); CHO-CHOP luciferase reporter, UPR activation, luminescence; percent of tunicamycin response over DMSO baseline; activation, % at 10 µM; 330,000 compounds, 0.34% hits;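 active = at 10 µM dose, activation of 40% or more, normalized to positive control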
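measured by = luciferase luminescence | assay system = CHO-CHOP cells, stable luciferase reporter of PERK-eIF2a-CHOP signalling | amount = 500 reporter cells seeded per well | timing = 6 h compound exposure at 37 °C after overnight seeding | controls = positive tunicamycin 10 µg/mL, negative DMSO alone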
aDG glyco up – increases alpha dystroglycan glycosylation; 360,000 compounds, 0.22% hits; activation, % at 10 µM; Pro5-aDG cells, alpha-DG glycosylation AlphaScreen (IIH6); 0% Pro5, 100% B10-LARGE cell signal;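 active = activation of at least 8% versus controls, or a plate z-score of at least 8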;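 note: Pro5 are CHO cells carrying HIG-tagged alpha-DG that lacks glycosylation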
GRIN3A LBD mod – modulators (binders) of human NR3A ligand-binding domain. NR3A LBD differential scanning fluorimetry, Tm shift; 0% = protein alone, 100% = glycine-bound protein. 340,000 compounds, 2.5% hits. Tm shift relative to glycine control, % at 25 µM;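 active = melting temperature shift of at least 10% of the positive control shift, at one fixed dose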
CHOP inhibitor – CHOP inhibition in unfolded protein response. AID 2732. 220,000 compounds, 3.8% hits. CHO-K1 CHOP-promoter luciferase, tunicamycin-induced, 15-18 h. inhibition, % at 10 µM;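 active = compounds that reduced the stress-induced luciferase reporter signal by more than about 70% of percent inhibition, limit read from the data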
MPTP block – blocks calcium-induced mitochondrial swelling; 360,000 compounds, 1.4% hits; isolated mouse mitochondria, Ca2+ swelling absorbance, 30 min; inhibition, % at 10 µM; AID 602449;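 active = inhibition of 50% or more, scaled per plate between neutral and stimulator controls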
Rh123 counter – mitochondrial membrane potential, counter-screen; shares compounds with MPTP block; isolated mitochondria, Rhodamine 123 fluorescence; inhibition, % at 10 µM; 5,000 compounds, 78% hits; AID 624504; in the data active = inhibition above about 22%
MPTP abs DR – dose response confirmation of mitochondrial permeability transition pore inhibitors; shares compounds with MPTP block; isolated mitochondria swelling, absorbance; IC50, µM; 780 compounds, 58% hits; AID 651561; in the data active = IC50 below about 20 µM
MPTP counter DR – active in counter-screen for permeability transition pore inhibitors; isolated mitochondria counterscreen, fluorescence read-out; IC50, µM; shares compounds with MPTP block; 780 compounds, 49% hits; in the data active = IC50 below about 80 µM
Large screens that a line does not name were inactive (follow-up assays come after a bar, where shown); ! = not confirmed by another sample. Rows were chosen to be rich in hits. Some 5.6% of all compounds tested hit in one or more screens of this group.

CCCCOCCCNC(=O)C[C@@H]1C[C@@]2(C(=O)OC)CC(C)(C)CC=C2N(Cc2cccc3ccccc23)C1=O	none (no result: UPR XBP1 act, UPR CHOP act, GRIN3A LBD mod, CHOP inhibitor)
CC1CCC(=C(C#N)C(=O)Nc2cccc(Cl)c2)CC1 (stereo unspecified)	MPTP block 86 | Rh123 counter 84
C=CCOc1ccc(C2NC(=O)c3ccccc3O2)cc1OC (stereo unspecified)	none (no result: UPR XBP1 act, UPR CHOP act, GRIN3A LBD mod, CHOP inhibitor)
O=C(Nc1cccc([N+](=O)[O-])c1)N1CCCCCC1	none (no result: CHOP inhibitor)
CCN1/C(=C/c2sc(-c3ccccc3C)c[n+]2C)Sc2ccccc21	CHOP inhibitor 80.5, MPTP block 95.0 (no result: UPR XBP1 act, UPR CHOP act) | Rh123 counter 107.3
O=C(Nc1ccc(OC(F)F)c(Cl)c1)C(c1ccccc1)c1ccccc1	GRIN3A LBD mod 20.9, CHOP inhibitor 70.2, MPTP block 82.8 | Rh123 counter 89.9
COc1ccc(Nc2cc(C)c3ccccc3n2)cc1	none
O=C(NC[C@@H]1CC[C@@H](Cc2ccc(-c3ccccc3)cc2)O1)Nc1ccc(Br)cc1	GRIN3A LBD mod 24, MPTP block 60 (no result: CHOP inhibitor) | Rh123 counter 96
FC(F)(F)Oc1ccc(NC(=S)Nc2ccc(OC(F)(F)F)cc2)cc1	MPTP block 95 | Rh123 counter 71
CC(C)CCNC(=O)C(=O)NCCC1=CCCCC1	none
CC1CC(C)CN(CCOc2ccc(Cl)cc2Cl)C1 (stereo unspecified)	none
O=C(COC(=O)C1CC2C=CC1C2)Nc1cccc(S(=O)(=O)N2CCCCCC2)c1 (stereo unspecified)	MPTP block 65.1 | Rh123 counter 70.2
COC(=O)c1c(NC(=S)Nc2ccccc2Cl)sc(C)c1C	CHOP inhibitor 89, MPTP block 56 | Rh123 counter 70
Cc1ccc(OCC(=O)Nc2ccncc2)c(C)c1	MPTP block 73 (no result: CHOP inhibitor) | Rh123 counter 48
CCCCn1c(N)c(N(CCC(C)C)C(=O)c2ccc(N3CCCC3=O)cc2)c(=O)[nH]c1=O	none (no result: CHOP inhibitor)
O=S(=O)(Nc1nc2ccccc2nc1N1CCN(c2ccccc2)CC1)c1ccc(F)cc1	GRIN3A LBD mod 24, MPTP block 79 | Rh123 counter 72
CCc1c(C)sc(NC(=O)Cn2nc(C(F)(F)F)c3c2CCCC3)c1C#N	CHOP inhibitor 93, MPTP block 65 | Rh123 counter 77
Cc1ccc(OCCSCc2nnc(NC(=O)Nc3cccc(Cl)c3)s2)cc1	GRIN3A LBD mod 14, CHOP inhibitor 83, MPTP block 93 | Rh123 counter 85
Cc1onc(-c2ccccc2)c1C(=O)NNC(=S)NC(=O)/C=C/c1ccccc1	MPTP block 93 | Rh123 counter inactive
Cc1ccccc1S(=O)(=O)N1C[C@H]2[C@H]3C(=O)N(c4ccccc4)C(=O)[C@H]3CC(=O)[C@H]2[C@@H]1c1ccc(Cl)cc1	none (no result: UPR XBP1 act, UPR CHOP act, GRIN3A LBD mod, CHOP inhibitor)
O=C(Nc1nncs1)c1cccc(S(=O)(=O)N2CCc3ccccc32)c1	none
CC(C)(C)OC(=O)N1CCC(C(=O)Nc2cccc(C(=O)NCc3ccccc3)c2)CC1	none (no result: UPR XBP1 act, UPR CHOP act, CHOP inhibitor)
CCOC(=O)c1sc(NC(=O)CSc2nc(C)cc(C)n2)c(C#N)c1C	MPTP block 58 | Rh123 counter 40
N#Cc1ccccc1OCCCN1CCC(C(O)(c2ccccc2)c2ccccc2)CC1	none (no result: UPR XBP1 act, UPR CHOP act, GRIN3A LBD mod, CHOP inhibitor)
O=S(=O)(Nc1nc2ccccc2nc1Nc1ccc2c(c1)OCO2)c1ccc(F)cc1	MPTP block 51 | Rh123 counter inactive | MPTP abs DR 4.1 | MPTP counter DR <2.5
Cc1ccc(F)cc1-c1cc(C(=O)NCc2cc(C(F)(F)F)cc(C(F)(F)F)c2)[nH]n1	MPTP block 69 (no result: UPR XBP1 act, UPR CHOP act, GRIN3A LBD mod, CHOP inhibitor) | Rh123 counter 101
O=C(COc1ccc2ccccc2c1)Nc1cccc(C(=O)Nc2ccccc2C(=O)O)c1	GRIN3A LBD mod 12, MPTP block 79 | Rh123 counter 57
CCOc1cc(S(=O)(=O)NC2CCCC2)ccc1Cl	none
CSC1=NSC2=NC(=O)/C(=C\c3coc4ccccc4c3=O)C(=N)N12	MPTP block 95 (no result: UPR XBP1 act, UPR CHOP act) | Rh123 counter 90
CC(C)CSC1=NSC2=NC(=O)/C(=C\c3coc4ccccc4c3=O)C(=N)N12	MPTP block 89 | Rh123 counter 61
C(=C\c1ccccc1)/CN1CCN(C(c2cccc3ccccc23)c2nnnn2-c2ccc3c(c2)OCCO3)CC1 (stereo unspecified)	none (no result: UPR XBP1 act, UPR CHOP act, GRIN3A LBD mod, CHOP inhibitor)
N=C1/C(=C/c2coc3ccccc3c2=O)C(=O)N=C2SC(c3ccco3)=NN12	MPTP block 64 | Rh123 counter 71
Cc1ccc(NC(=O)CNc2ccc(Cl)c(Cl)c2)cc1S(=O)(=O)N(C)C	GRIN3A LBD mod 19, MPTP block 96 | Rh123 counter 94
O=C(CNC(=O)c1ccco1)OCC(=O)c1cccc2ccccc12	none
O=S(=O)(Nc1ncccn1)c1ccc(NC(=S)Nc2ccc(Cl)cc2)cc1	MPTP block 98 | Rh123 counter 96
CC(C)c1ccc(OCC(=O)Nc2ccncc2)cc1	MPTP block 74 (no result: CHOP inhibitor) | Rh123 counter 71
COc1cccc(CN(C)CCCn2ccc(NC(=O)OCc3ccccc3)nc2=O)c1	none (no result: UPR XBP1 act, UPR CHOP act, CHOP inhibitor)
Cc1ccc(NS(=O)(=O)c2ccc3c(c2)C(=O)c2ccccc2C3=O)c(C)c1	CHOP inhibitor 80.4, MPTP block 82.1 (no result: UPR XBP1 act, UPR CHOP act) | Rh123 counter 72.1
Cc1[nH]n(-c2ncc(-c3ccccc3)s2)c(=O)c1C(c1ccc(Cl)cc1)C(C#N)C#N (stereo unspecified)	GRIN3A LBD mod 12.5, MPTP block 103.2 | Rh123 counter 24.7
COc1cc(CN2C[C@@H](CO)O[C@@H](n3cnc4c(N(C)C)ncnc43)C2)cc(OC)c1OC	none (no result: UPR XBP1 act, UPR CHOP act, GRIN3A LBD mod, CHOP inhibitor)
COc1cc(C(=O)N2CCN(c3ccccc3Cl)CC2)ccc1OCC(=O)N1CCOCC1	none (no result: CHOP inhibitor)
Nc1c(C(=O)Nc2ccccc2)sc2nc(-c3ccco3)ccc12	none
C=C(C)COc1ccc(-c2n[nH]c(C)c2-c2ccc(OC)c(OC)c2)c(O)c1	none
CC(=O)NC1(C(F)(F)F)N=C(c2ccccc2)NC1=O (stereo unspecified)	none
COc1cc(C(=O)NNC(=O)Nc2ccc([N+](=O)[O-])cc2)cc(OC)c1OC	none
Cc1cccc(CSC(=N)N)c1	none
Cc1ccc(Cc2c(C)c(C#N)c3[nH]c4ccccc4n3c2=O)cc1	MPTP block 89 | Rh123 counter 70
Cc1csc(SCC(=O)Nc2ccc3[nH]c(=O)[nH]c3c2)n1	none (no result: CHOP inhibitor)
Cn1c(=O)c(C#N)c(-c2ccc(F)cc2)c2cc(C(=O)c3cc(Cl)cc(Cl)c3O)cnc21	GRIN3A LBD mod 11.9, MPTP block 94.8 | Rh123 counter 59.9
CCN(CC)Cc1c(C(=O)N/N=C/c2cccc3ccccc23)nnn1-c1nonc1N	none (no result: CHOP inhibitor)
O=C(O)CN=CC1=C(O)CC(c2ccccc2)CC1=O (stereo unspecified)	none (no result: CHOP inhibitor)
Cc1ccc(C)c(OCC(O)CN2CCC(Cc3ccccc3)CC2)c1 (stereo unspecified)	MPTP block 78 (no result: CHOP inhibitor) | Rh123 counter inactive | MPTP abs DR 6.8 | MPTP counter DR 13
